ChEMBL document CHEMBL1154325, “Cytotoxic clerodane diterpenoids from Casearia obliqua” (J Nat Prod, 2009)

Columns and labels:
[1] = test system: MDA-MB-435 (Homo sapiens); assay: Cytotoxic activity against human MDA-MB-435 cells after 69 hrs by MTT assay; conditions: MDA-MB-435, 69 h
SF-295 = assay: Cytotoxic activity against human SF295 cells after 69 hrs by MTT assay; assay type: functional, cell-based; conditions: SF-295, 69 h
Method in brief: (§1)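 Cells were grown in RPMI 1640 with 10% FBS, 2 mM glutamine, penicillin and streptomycin at 37 °C under 5% CO2, then plated. After 24 h, compounds in DMSO were added at 0.39-25 µg/mL, with doxorubicin at 0.01-0.58 µg/mL as positive control. After 69 h, MTT at 0.5 mg/mL was added for 3 h. Formazan was dissolved in DMSO and read at 595 nm. IC50 came from nonlinear regression.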

HCT-8 = assay: Cytotoxic activity against human HCT8 cells after 69 hrs by MTT assay; assay type: functional, cell-based; conditions: HCT-8, 69 h
Method in brief: as §1

HL-60 = assay: Cytotoxic activity against human HL60 cells after 69 hrs by MTT assay; assay type: functional, cell-based; conditions: HL-60, 69 h
Method in brief: as §1

Row | SMILES | IC50 [1] [µM] | IC50 (SF-295) [µM] | IC50 (HCT-8) [µM] | IC50 (HL-60) [µM]
1 | COc1cccc2c1C(=O)c1c(O)c3c(c(O)c1C2=O)C[C@@](O)(C(=O)CO)C[C@@H]3O[C@H]1C[C@H](N)[C@H](O)[C@H](C)O1 [DOXORUBICIN] | 0.12 | 0.75 | 1.5 | 0.07
2 | C=C/C(C)=C/C[C@]1(C)[C@H]2C[C@@H](OC(C)=O)C=C3[C@H](OC(C)=O)O[C@@H](OC(C)=O)[C@@]32[C@H](OC(=O)c2ccc(O)cc2)C[C@@H]1C [CASEOBLIQUIN A] | > 5 | > 5 | > 5 | > 5
3 | C=C/C(C)=C/C[C@]1(C)[C@H]2C[C@H](O)C=C3[C@H](OC(C)=O)O[C@@H](OC(C)=O)[C@@]32[C@H](OC(=O)/C=C/c2ccccc2)C[C@@H]1C | > 5 | > 5 | > 5 | > 5
